ChEMBL document CHEMBL1131470, “Inhibition of human O6-alkylguanine-DNA alkyltransferase and potentiation of the cytotoxicity of chloroethylnitrosourea by 4(6)-(benzyloxy)-2,6(4)-diamino-5-(nitro or nitroso)pyrimidine derivatives and analogues” (J Med Chem, 1998)
pIC50: −log10 of the molar value.

Key:
HeLa [1] = experiment: The compound was tested for its ability to enhance the cytotoxicity of ACNU toward HeLa S3 cells at 1 uM dose; assay type: functional, Homo sapiens
Method in brief: (§1)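 HeLa S3 cervical tumour cells (AGAT activity 418 fmol/mg protein) pretreated with test compound for 2 h at 0.01, 0.1, 1 or 10 μM, then exposed to increasing ACNU concentrations. Cytotoxicity measured by a previously reported method. Dose-modifying factor = IC50 for ACNU alone divided by IC50 for compound pretreatment followed by ACNU.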

[2] = The compound was tested for its ability to enhance the cytotoxicity of ACNU toward HeLa S3 cells at 10 uM dose; 'b' means toxicity appeared at this dose; assay type: cell-based; settings: human; method in brief: as §1
HeLa [3] = experiment: The compound was tested for its ability to enhance the cytotoxicity of ACNU toward HeLa S3 cells at 0.1 uM dose; assay type: functional, Homo sapiens; method in brief: as §1
HeLa [4] = experiment: The compound was tested for its ability to enhance the cytotoxicity of ACNU toward HeLa S3 cells at 0.01 uM dose; assay type: functional, Homo sapiens; method in brief: as §1
[5] = target: T1, Methylated-DNA--protein-cysteine methyltransferase (Homo sapiens, UniProt P16455); experiment: In vitro inhibitory activity against human O6-alkylguanine-DNA alkyltransferase (AGAT)
T1 sequence (P16455 whole entry): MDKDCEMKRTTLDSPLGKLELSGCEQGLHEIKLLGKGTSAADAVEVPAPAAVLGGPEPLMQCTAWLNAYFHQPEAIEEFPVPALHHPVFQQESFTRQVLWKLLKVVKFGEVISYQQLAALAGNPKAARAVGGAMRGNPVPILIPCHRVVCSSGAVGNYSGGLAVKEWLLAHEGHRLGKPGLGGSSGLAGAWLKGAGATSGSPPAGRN

HeLa [6] = experiment: The compound was tested for its ability to enhance the cytotoxicity of ACNU toward HeLa S3 cells at 10 uM dose; assay type: functional, Homo sapiens
Method in brief: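 HeLa S3 cervical tumour cells (AGAT activity 418 fmol/mg protein) pretreated 2 h with test compound […], then exposed to increasing ACNU concentrations. Dose-modifying factor = IC50 for ACNU alone divided by IC50 for compound pretreatment followed by ACNU.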

| Compound | Dose-modifying factor (HeLa [1]) | Dose-modifying factor [2] | Dose-modifying factor (HeLa [3]) | Dose-modifying factor (HeLa [4]) | pIC50 [5] | Dose-modifying factor (HeLa [6]) |
| --- | --- | --- | --- | --- | --- | --- |
| Nc1nc(N)c([N+](=O)[O-])c(OCc2ccccc2F)n1 | 1.1 | Toxicity appeared at this dose | 1 |  |  |  |
| Nc1nc(N)c(N=O)c(OCc2ccccc2)n1 | 8.8 |  | 4.3 | 1.2 | 6.89 |  |
| Nc1nc(N)c(N=O)c(OCc2ccc(F)cc2)n1 | 9.2 | Toxicity appeared at this dose | 5.8 | 1.4 |  |  |
| Nc1nc(N)c([N+](=O)[O-])c(OCc2ccncc2)n1 | 3.9 | Toxicity appeared at this dose | 1.2 |  |  |  |
| Nc1nc(N)c(N=O)c(OCc2ccncc2)n1 | 7.3 | Toxicity appeared at this dose | 2.9 | 1 |  |  |
| Nc1nc(N)c([N+](=O)[O-])c(OCc2ccccn2)n1 | 1 | Toxicity appeared at this dose | 1 |  |  |  |
| Nc1nc(OCc2ccccc2)c2nc[nH]c2n1 [6-O-BENZYLGUANINE] | 4.4 |  | 1.3 |  |  | 7.6 |
| Nc1nc(N)c([N+](=O)[O-])c(OCc2ccc(F)cc2)n1 | 5.1 | Toxicity appeared at this dose | 1.5 |  |  |  |
| Nc1nc(N)c([N+](=O)[O-])c(OCc2cccnc2)n1 | 3.6 | Toxicity appeared at this dose | 1.2 |  |  |  |
| Nc1nc(N)c([N+](=O)[O-])c(OCc2cccc(F)c2)n1 | 4.8 | Toxicity appeared at this dose | 1.2 |  |  |  |
| Nc1cc(OCc2ccccc2)nc(N)n1 |  |  |  |  | 3.77 | 1 |
| Nc1nc(N)c([N+](=O)[O-])c(OCc2ccccc2)n1 | 4 | Toxicity appeared at this dose | 1.2 |  |  |  |
